Assay results collected from several papers.
Protocols differ between the studies behind these lines.
Target: Carbonic anhydrase 1 (CA1, Homo sapiens, UniProt P00915)
Observed: enzyme activity
Mode: inhibitor

CC(C)(C)CCC(=O)Nc1nnc(S(N)(=O)=O)s1  Ki (stopped-flow): 0.267 µM
Nc1nc2c(ncn2COCCO)c(=O)[nH]1  Ki: 7.31 µM
CCOC(=O)c1ccc(=O)oc1  Ki (stopped-flow): > 100 µM
Cc1cncc(CN2CCC(=C3c4ccc(Cl)cc4CCc4cccnc43)CC2)c1  Ki (absorbance): 9.95 µM
NCCCC(=O)Nc1nnc(S(N)(=O)=O)s1  Ki (stopped-flow): 0.155 µM
O=C(O)c1cccc(=O)o1  Ki (stopped-flow): > 100 µM
C[C@H]1CCC[C@H](C(=O)Nc2nnc(S(N)(=O)=O)s2)C1 (racemic)  Ki (stopped-flow): 0.0639 µM
O=C(Oc1ccc(Cl)cc1)c1ccc(=O)oc1  Ki (stopped-flow): > 100 µM
NS(=O)(=O)c1nnc(NC(=O)CCC2CCCCO2)s1 (centres unmarked)  Ki (stopped-flow): 0.75 µM
CC[C@H]1OC(=O)[C@H](C)[C@@H](O[C@H]2C[C@@](C)(OC)[C@@H](O)[C@H](C)O2)[C@H](C)[C@@H](O[C@@H]2O[C@H](C)C[C@H](N(C)C)[C@H]2O)[C@](C)(O)C[C@@H](C)CN(C)[C@H](C)[C@@H](O)[C@]1(C)O  Ki: 10.2 µM
N#CSCc1cc(=O)oc2cc(O)ccc12  Ki (stopped-flow): > 100 µM
OC(Cn1cncn1)(Cn1cncn1)c1ccc(F)cc1F  Ki: 7.56 µM
Cc1cc(=O)oc2cc(OCCCCSC#N)ccc12  Ki (stopped-flow): > 100 µM
C[n+]1cc(C(=O)[O-])ccc1O  Ki (stopped-flow): > 100 µM
CN(C/C=C/C#CC(C)(C)C)Cc1cccc2ccccc12  Ki: 20.6 µM
CC1CCC(CC(=O)Nc2nnc(S(N)(=O)=O)s2)CC1 (centres unmarked)  Ki (stopped-flow): 0.0692 µM
O=C(Oc1ccccc1)c1ccc(=O)oc1  Ki (stopped-flow): > 100 µM
Cn1cnc([N+](=O)[O-])c1Sc1ncnc2nc[nH]c12  Ki: 12.4 µM
NS(=O)(=O)c1nnc(NC(=O)CN2CC3CCC2CC3)s1  Ki (stopped-flow): 0.144 µM
O=C(OCc1cn(-c2ccccc2)nn1)c1ccc(=O)oc1  Ki (stopped-flow): > 100 µM
